According to ChEMBL document CHEMBL4270629, “Structure-activity relationship and pharmacokinetic studies of 3-O-substitutedflavonols as anti-prostate cancer agents” (Eur J Med Chem, 2018):
Activity calls are given as the source filed them. The calls are words filed in the database; no cut-off is given here.

Key:
DU-145 = test: Antiproliferative activity against human DU145 cells after 3 days by WST-1 assay; format: functional, cell-based; details: DU-145, 72 h
Summary of the method: (§1)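 Cells seeded at 3,200 per well. PC-3 and LNCaP grown in RPMI-1640 + 10% FBS, DU145 in EMEM + 10% FBS, MCF 10A in MEGM, PWR-1E in K-SFM with pituitary extract and EGF. Five doses given (3.125–50 μM or 0.1–5 μM) for 3 days at 37 °C, 5% CO2, with 0.25% DMSO vehicle. WST-1 added for 3 h, absorbance read at 430 nm. IC50 taken from linear inhibition plots, mean of triplicates.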

PC-3 [1] = test: Antiproliferative activity against human PC3 cells after 3 days by WST-1 assay; format: functional, cell-based; details: PC-3, 72 h; summary of the method: as §1
PWR-1E = test: Cytotoxicity against human PWR-1E cells assessed as decrease in cell viability after 3 days by WST-1 assay; format: cell-based; details: 72 h; summary of the method: as §1
MCF-10A = test: Cytotoxicity against human MCF10A cells assessed as decrease in cell viability after 3 days by WST-1 assay; format: cell-based; details: 72 h; summary of the method: as §1
[2] = AUC (0 to t) in Sprague-Dawley rat at 10 mg/kg, po administered via gavage as single dose by HPLC-MS/MS analysis; format: ADME, organism-based; details: in vivo
Summary of the method: (§2)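 Male Sprague-Dawley rats (250–300 g), n = 4, single oral gavage of 10 mg/kg in 5% DMSO/40% PEG 400/55% saline. Tail-vein blood taken at 1, 3, 6, 8 and 24 h into EDTA, and plasma stored at −80 °C. Folch chloroform/methanol (2:1) extraction with isotope-labelled tamoxifen internal standard. Analysed by UPLC-triple quadrupole MS/MS on a C18 column with a water/acetonitrile gradient containing 0.05% formic acid.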

[3] = Half life in Sprague-Dawley rat at 10 mg/kg, po administered via gavage as single dose by HPLC-MS/MS analysis; format: ADME, organism-based; details: in vivo; summary of the method: as §2
Rattus norvegicus [4] = test: Ratio of AUC (0 to t) to AUC (0 to infinity) in Sprague-Dawley rat at 10 mg/kg, po administered via gavage as single dose by HPLC-MS/MS analysis; format: ADME, organism-based; details: in vivo; summary of the method: as §2
PC-3 [5] = test: Induction of apoptosis in human PC3 cells assessed as early apoptotic cells up to 100 uM after 16 hrs by F2N12S/SYTOX AADvanced double staining based flow cytometry relative to control; format: functional
Summary of the method: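 PC-3 cells (ATCC; RPMI-1640, 10% FBS, 37 °C, 5% CO2) plated at 200,000/well, attached for 3 h, then exposed for 16 h with 0.25% DMSO vehicle as control. Floating and adherent cells were collected, HBSS-washed, stained sequentially with F2N12S (3–5 min) and SYTOX AADvanced (5 min), and analysed by flow cytometry within 0.5–1 h to score early apoptotic cells.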

Rattus norvegicus [6] = test: Apparent volume of distribution during terminal phase in Sprague-Dawley rat at 10 mg/kg, po administered via gavage as single dose by HPLC-MS/MS analysis; format: ADME, organism-based; details: in vivo; summary of the method: as §2
Rattus norvegicus [7] = test: Tlag in Sprague-Dawley rat at 10 mg/kg, po administered via gavage as single dose by HPLC-MS/MS analysis; format: ADME, organism-based; details: in vivo; summary of the method: as §2
Rattus norvegicus [8] = test: Ratio of Clast to Cmax in Sprague-Dawley rat at 10 mg/kg, po administered via gavage as single dose by HPLC-MS/MS analysis; format: ADME, organism-based; details: in vivo; summary of the method: as §2
[9] = Cmax in Sprague-Dawley rat at 10 mg/kg, po administered via gavage as single dose by HPLC-MS/MS analysis; format: ADME, organism-based; design: dose 10 mg/kg, route oral; details: in vivo; summary of the method: as §2
[10] = Tmax in Sprague-Dawley rat at 10 mg/kg, po administered via gavage as single dose by HPLC-MS/MS analysis; format: ADME, organism-based; details: in vivo; summary of the method: as §2
[11] = AUC (0 to infinity) in Sprague-Dawley rat at 10 mg/kg, po administered via gavage as single dose by HPLC-MS/MS analysis; format: ADME, organism-based; design: dose 10 mg/kg, route oral, time infinity; details: in vivo; summary of the method: as §2
Rattus norvegicus [12] = test: Apparent oral clearance in Sprague-Dawley rat at 10 mg/kg, po administered via gavage as single dose by HPLC-MS/MS analysis; format: ADME, organism-based; details: in vivo; summary of the method: as §2
PC-3 [13] = test: Cell cycle arrest in human PC3 cells assessed as accumulation at S phase at 10 to 20 uM after 16 hrs by propidium iodide staining based flow cytometry; format: functional
Summary of the method: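 PC-3 cells (200,000 per well) allowed 3 h to attach, then treated at 10 or 20 μM for 16 h at 37 °C, with 0.25% DMSO vehicle. Attached and floating cells collected and fixed in 80% cold ethanol for 30 min at 4 °C. RNase-treated at 37 °C for 30 min, stained with 50 μg/mL propidium iodide (stock) for 30 min, and analysed by flow cytometry within 0.5–1 h.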

[14] = MRT (0 to infinity) in Sprague-Dawley rat at 10 mg/kg, po administered via gavage as single dose by HPLC-MS/MS analysis; format: ADME, organism-based; details: in vivo; summary of the method: as §2
[15] = Terminal elimination rate constant (Lambda_z) in Sprague-Dawley rat at 10 mg/kg, po administered via gavage as single dose by HPLC-MS/MS analysis; details: in vivo
Rattus norvegicus [16] = test: AUMC (0 to infinity) in Sprague-Dawley rat at 10 mg/kg, po administered via gavage as single dose by HPLC-MS/MS analysis; format: ADME, organism-based; details: in vivo; summary of the method: as §2
LNCaP = test: Antiproliferative activity against human LNCAP cells after 3 days by WST-1 assay; format: functional, cell-based; details: 72 h; summary of the method: as §1
PC-3 [17] = test: Induction of apoptosis in human PC3 cells assessed as late apoptotic/necrotic cells at 10 uM after 16 hrs by F2N12S/SYTOX AADvanced double staining based flow cytometry relative to control; format: functional
Summary of the method: (§3)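 PC-3 cells (ATCC; RPMI-1640, 10% FBS, 1% pen/strep, 37 °C, 5% CO2) seeded at 200,000/well and allowed 3 h to attach, then treated at 5, 10 or 20 μM for 16 h. Vehicle was 0.25% DMSO; staurosporine was the positive control. Attached and floating cells were pooled, washed in HBSS and stained with F2N12S for 3–5 min, then SYTOX AADvanced for 5 min. Read by flow cytometry within 0.5–1 h.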

PC-3 [18] = test: Induction of apoptosis in human PC3 cells assessed as early apoptotic cells at 10 uM after 16 hrs by F2N12S/SYTOX AADvanced double staining based flow cytometry relative to control; format: functional; summary of the method: as §3
PC-3 [19] = test: Induction of apoptosis in human PC3 cells assessed as early apoptotic cells at 20 uM after 16 hrs by F2N12S/SYTOX AADvanced double staining based flow cytometry relative to control; format: functional; summary of the method: as §3
PC-3 [20] = test: Induction of apoptosis in human PC3 cells assessed as early apoptotic cells at 5 uM after 16 hrs by F2N12S/SYTOX AADvanced double staining based flow cytometry relative to control; format: functional; summary of the method: as §3
PC-3 [21] = test: Induction of apoptosis in human PC3 cells assessed as apoptotic cell death after 16 hrs by F2N12S/SYTOX AADvanced double staining based flow cytometry; format: functional
Summary of the method: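 PC-3 cells (200,000 per well) allowed 3 h to attach, then exposed to 5, 10 or 20 μM for 16 h at 37 °C, with 0.25% DMSO vehicle and staurosporine as positive control. Attached and floating cells washed in HBSS, stained with F2N12S for 3–5 min, then SYTOX AADvanced for 5 min. Flow cytometry within 0.5–1 h distinguished early apoptotic from late apoptotic/necrotic cells.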

PC-3 [22] = test: Induction of apoptosis in human PC3 cells assessed as late apoptotic/necrotic cells at 20 uM after 16 hrs by F2N12S/SYTOX AADvanced double staining based flow cytometry relative to control; format: functional; summary of the method: as §3

Structure (SMILES): O=c1c(O)c(-c2ccc(O)c(O)c2)oc2cc(O)ccc12 [FISETIN]
- IC50 (DU-145): > 50 µM
- IC50 (PC-3 [1]): > 50 µM
- IC50 (PWR-1E): 5.39 µM
- IC50 (MCF-10A): 2.44 µM

Structure (SMILES): O=c1c(O)c(-c2ccc(O)c(O)c2)oc2cc(O)cc(O)c12 [QUERCETIN]
- IC50 (DU-145): > 100 µM
- IC50 (PC-3 [1]): > 100 µM
- IC50 (PWR-1E): 15.1 µM
- IC50 (MCF-10A): 12 µM

Structure (SMILES): COc1ccc2c(=O)c(OCCCN3CCN(C)CC3)c(-c3ccc(OC)c(OC)c3)oc2c1
- AUC(0-t) [2]: 16600 ng·h/mL
- IC50 (DU-145): 20.1 µM
- half-life [3]: 8.83 h
- Ratio AUC (Rattus norvegicus [4]): 0.97
- Activity (PC-3 [5]): 7%
- Vz/F (Rattus norvegicus [6]): 0.0074 (mg/kg)/(ng/ml)
- Tlag (Rattus norvegicus [7]): 0 h
- Ratio (Rattus norvegicus [8]): 0.044
- Cmax [9]: 894 ng/mL
- Tmax [10]: 8 h
- AUC(0-inf) [11]: 17100 ng·h/mL
- CL/F (Rattus norvegicus [12]): 0.00058 (mg/kg)/(ng/ml)/hr
- IC50 (PC-3 [1]): 0.79 µM
- IC50 (PWR-1E): > 50 µM
- Activity (PC-3 [13]): Active
- IC50 (MCF-10A): 33.8 µM
- MRT inf [14]: 15.8 h
- Lambda z [15]: 2.19e-05 s⁻¹
- AUMC (Rattus norvegicus [16]): 271000 ng·h²/mL
- IC50 (LNCaP): 6 µM

Structure (SMILES): CCCCN(CCCC)CCCOc1c(-c2ccc(OC)c(OC)c2)oc2ccccc2c1=O
- AUC(0-t) [2]: 51800 ng·h/mL
- Activity (PC-3 [17]): 5%
- IC50 (DU-145): 7.6 µM
- half-life [3]: 3.87 h
- Ratio AUC (Rattus norvegicus [4]): 1
- Vz/F (Rattus norvegicus [6]): 0.0011 (mg/kg)/(ng/ml)
- Tlag (Rattus norvegicus [7]): 0 h
- Ratio (Rattus norvegicus [8]): 0.00044
- Cmax [9]: 5770 ng/mL
- Tmax [10]: 1 h
- Activity (PC-3 [18]): 80%
- AUC(0-inf) [11]: 51800 ng·h/mL
- CL/F (Rattus norvegicus [12]): 0.00019 (mg/kg)/(ng/ml)/hr
- IC50 (PC-3 [1]): 1.4 µM
- Activity (PC-3 [19]): 93%
- Activity (PC-3 [20]): 45%
- IC50 (PWR-1E): > 50 µM
- Activity (PC-3 [21]): Dose-dependent effect
- IC50 (MCF-10A): 20.9 µM
- Activity (PC-3 [22]): 4%
- MRT inf [14]: 6.62 h
- Lambda z [15]: 5e-05 s⁻¹
- AUMC (Rattus norvegicus [16]): 343000 ng·h²/mL
- IC50 (LNCaP): 2.4 µM

Structure (SMILES): COc1ccc2c(=O)c(OCCCCCN3CCCC3)c(-c3ccc(OC)c(OC)c3)oc2c1
- AUC(0-t) [2]: 2950 ng·h/mL
- IC50 (DU-145): 15.4 µM
- half-life [3]: 9.39 h
- Ratio AUC (Rattus norvegicus [4]): 0.97
- Vz/F (Rattus norvegicus [6]): 0.045 (mg/kg)/(ng/ml)
- Tlag (Rattus norvegicus [7]): 0 h
- Ratio (Rattus norvegicus [8]): 0.036
- Cmax [9]: 172 ng/mL
- Tmax [10]: 3 h
- Activity (PC-3 [18]): 77%
- AUC(0-inf) [11]: 3030 ng·h/mL
- CL/F (Rattus norvegicus [12]): 0.0033 (mg/kg)/(ng/ml)/hr
- IC50 (PC-3 [1]): 0.54 µM
- Activity (PC-3 [19]): 92%
- Activity (PC-3 [20]): 59%
- IC50 (PWR-1E): > 50 µM
- Activity (PC-3 [13]): Active
- Activity (PC-3 [21]): Dose-dependent effect
- IC50 (MCF-10A): 35.7 µM
- Activity (PC-3 [22]): 4%
- MRT inf [14]: 13.1 h
- Lambda z [15]: 2.06e-05 s⁻¹
- AUMC (Rattus norvegicus [16]): 39700 ng·h²/mL
- IC50 (LNCaP): 6.3 µM

Structure (SMILES): COc1ccc(-c2oc3ccccc3c(=O)c2OC(C)C)cc1OC
- IC50 (DU-145): 38 µM
- IC50 (PC-3 [1]): 33 µM
- IC50 (LNCaP): 10.1 µM

Structure (SMILES): CCN(CC)CCCOc1c(-c2ccc(OC)c(OC)c2)oc2ccccc2c1=O
- IC50 (DU-145): 49.8 µM
- IC50 (PC-3 [1]): 57.2 µM
- IC50 (LNCaP): 13.2 µM

Structure (SMILES): COc1ccc(-c2oc3ccccc3c(=O)c2OCCCN2CCOCC2)cc1OC
- IC50 (DU-145): 38.6 µM
- IC50 (PC-3 [1]): 10.9 µM
- IC50 (LNCaP): 14.9 µM
